Source: ChEMBL document CHEMBL5104225, “Synthesis and structure-activity relationship studies of N-terminal analogues of the lipopeptide antibiotics brevicidine and laterocidine” (RSC Med Chem, 2022)
Values after ≈ are worked out from the molar mass of the structure shown. Bridge positions count the residues as written; N and C are the ends. Square brackets hold non-standard residues; d marks the D form. Peptide text beside a SMILES is read from it. * marks the point of attachment. Palmitoyl = CCCCCCCCCCCCCCCC(=O)*; Lauroyl = CCCCCCCCCCCC(=O)*; Decanoyl = CCCCCCCCCC(=O)*; dOrn = NCCC[C@@H](N)C(=O)O; Orn = NCCC[C@H](N)C(=O)O; Hexanoyl = CCCCCC(=O)*; Butyryl = CCCC(=O)*

Columns and labels:
Assay type in all cases: functional
[1] = system: Klebsiella pneumoniae; test: Antibacterial activity against Klebsiella pneumoniae ATCC 13883 assessed as inhibition of bacterial growth incubated for 18 hrs by CLSI protocol based method
Method in brief: (§1)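 Single colonies from blood agar (16 h, 37 °C) grown in TSB at 37 °C, 220 rpm to OD600 ~0.5, then diluted in MHB to 2×10^5 CFU/mL. Mixed with serial MHB dilutions of DMSO stocks in polypropylene plates, sealed, and incubated 18 h at 37 °C, 600 rpm. MIC was taken as the lowest concentration with no visible growth; three technical replicates.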

[2] = system: Pseudomonas aeruginosa; test: Antibacterial activity against Pseudomonas aeruginosa PAO1 assessed as inhibition of bacterial growth incubated for 18 hrs by CLSI protocol based method; method in brief: as §1
[3] = system: Escherichia coli; test: Antibacterial activity against Escherichia coli ATCC 25922 assessed as inhibition of bacterial growth incubated for 18 hrs by CLSI protocol based method
Method in brief: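 Broth microdilution MIC. Strain streaked from glycerol stock on sheep blood agar (16 h, 37 °C); a colony was grown in TSB at 37 °C, 220 rpm, to OD600 about 0.5. Cells were diluted in MHB to 2×10^5 CFU/mL and added 1:1 to serial dilutions in MHB in polypropylene plates.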

[4] = system: Staphylococcus aureus; test: Antibacterial activity against Staphylococcus aureus USA300 assessed as inhibition of bacterial growth incubated for 18 hrs by CLSI protocol based method; method in brief: as §1
[5] = system: Acinetobacter baumannii; test: Antibacterial activity against Acinetobacter baumannii ATCC 17961 assessed as inhibition of bacterial growth incubated for 18 hrs by CLSI protocol based method; method in brief: as §1
[6] = system: Escherichia coli; test: Antibacterial activity against colistin-resistant Escherichia coli ATCC 25922 carrying MCR-1 gene assessed as inhibition of bacterial growth incubated for 18 hrs by CLSI protocol based method
Method in brief: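 Broth microdilution MIC. MCR-1 strain grown from glycerol stock in TSB with kanamycin (16 h, 37 °C, 220 rpm), diluted 100-fold in the same medium and grown to OD600 about 0.5. Cells were diluted in MHB to 2×10^5 CFU/mL and added 1:1 to serial dilutions in MHB. Incubated 18 h, 37 °C, 600 rpm; visual lowest no-growth concentration; three technical replicates.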

Compound | MIC [1] [µg/mL] | MIC [2] [µg/mL] | MIC [3] [µg/mL] | MIC [4] [µg/mL] | MIC [5] [µg/mL] | MIC [6] [µg/mL]
CC[C@H](C)[C@@H]1NC(=O)[C@@H](NC(=O)[C@H](Cc2c[nH]c3ccccc23)NC(=O)[C@@H](CCCN)NC(=O)CNC(=O)[C@H](CCCN)NC(=O)[C@@H](CCCN)NC(=O)[C@@H](Cc2c[nH]c3ccccc23)NC(=O)[C@@H](Cc2ccc(O)cc2)NC(=O)[C@H](N)CC(N)=O)[C@@H](C)OC(=O)[C@H](CO)NC(=O)CNC1=O | > 32 | 16 (≈ 11.4 µM) | > 32 | > 32 | > 32 | 
CC[C@H](C)[C@@H]1NC(=O)[C@@H](NC(=O)[C@H](Cc2c[nH]c3ccccc23)NC(=O)[C@@H](CCCN)NC(=O)CNC(=O)[C@H](CCCN)NC(=O)[C@@H](CCCN)NC(=O)[C@@H](Cc2c[nH]c3ccccc23)NC(=O)[C@@H](Cc2ccc(O)cc2)NC(=O)[C@@H](CC(N)=O)NC(C)=O)[C@@H](C)OC(=O)[C@H](CO)NC(=O)CNC1=O (Ac-[dN][dY][dW][dOrn][Orn]G[dOrn]WTIGS; ester 9-C) | > 32 | 8 (≈ 5.52 µM) | > 32 | > 32 | > 32 | 
CC[C@H](C)[C@@H]1NC(=O)[C@@H](NC(=O)[C@H](Cc2c[nH]c3ccccc23)NC(=O)[C@@H](CCCN)NC(=O)CNC(=O)[C@H](CCCN)NC(=O)[C@@H](CCCN)NC(=O)[C@@H](Cc2c[nH]c3ccccc23)NC(=O)[C@@H](Cc2ccc(O)cc2)NC(=O)[C@@H](CO)NC(C)=O)[C@@H](C)OC(=O)CNC(=O)CNC(=O)[C@H](CC(N)=O)NC1=O (Ac-[dS][dY][dW][dOrn][Orn]G[dOrn]WTINGG; ester 9-C) | > 32 | 16 (≈ 10.6 µM) | > 32 | > 32 | > 32 | 
CCCC(=O)N[C@H](CC(N)=O)C(=O)N[C@H](Cc1ccc(O)cc1)C(=O)N[C@H](Cc1c[nH]c2ccccc12)C(=O)N[C@H](CCCN)C(=O)N[C@@H](CCCN)C(=O)NCC(=O)N[C@H](CCCN)C(=O)N[C@@H](Cc1c[nH]c2ccccc12)C(=O)N[C@@H]1C(=O)N[C@@H]([C@@H](C)CC)C(=O)NCC(=O)N[C@@H](CO)C(=O)O[C@@H]1C (Butyryl-[dN][dY][dW][dOrn][Orn]G[dOrn]WTIGS; ester 9-C) | 8 (≈ 5.41 µM) | 16 (≈ 10.8 µM) | 32 (≈ 21.7 µM) | > 32 | 32 (≈ 21.7 µM) | 32 (≈ 21.7 µM)
CCCC(=O)N[C@H](CO)C(=O)N[C@H](Cc1ccc(O)cc1)C(=O)N[C@H](Cc1c[nH]c2ccccc12)C(=O)N[C@H](CCCN)C(=O)N[C@@H](CCCN)C(=O)NCC(=O)N[C@H](CCCN)C(=O)N[C@@H](Cc1c[nH]c2ccccc12)C(=O)N[C@@H]1C(=O)N[C@@H]([C@@H](C)CC)C(=O)N[C@@H](CC(N)=O)C(=O)NCC(=O)NCC(=O)O[C@@H]1C (Butyryl-[dS][dY][dW][dOrn][Orn]G[dOrn]WTINGG; ester 9-C) | 32 (≈ 20.9 µM) | 8 (≈ 5.21 µM) | 16 (≈ 10.4 µM) | > 32 | > 32 | 32 (≈ 20.9 µM)
CCCCCCCCCC(=O)N[C@H](CC(N)=O)C(=O)N[C@H](Cc1ccc(O)cc1)C(=O)N[C@H](Cc1c[nH]c2ccccc12)C(=O)N[C@H](CCCN)C(=O)N[C@@H](CCCN)C(=O)NCC(=O)N[C@H](CCCN)C(=O)N[C@@H](Cc1c[nH]c2ccccc12)C(=O)N[C@@H]1C(=O)N[C@@H]([C@@H](C)CC)C(=O)NCC(=O)N[C@@H](CO)C(=O)O[C@@H]1C (Decanoyl-[dN][dY][dW][dOrn][Orn]G[dOrn]WTIGS; ester 9-C) | 4 (≈ 2.56 µM) | 8 (≈ 5.12 µM) | 4 (≈ 2.56 µM) | 32 (≈ 20.5 µM) | 4 (≈ 2.56 µM) | 4 (≈ 2.56 µM)
CCCCCCCCCC(=O)N[C@H](CO)C(=O)N[C@H](Cc1ccc(O)cc1)C(=O)N[C@H](Cc1c[nH]c2ccccc12)C(=O)N[C@H](CCCN)C(=O)N[C@@H](CCCN)C(=O)NCC(=O)N[C@H](CCCN)C(=O)N[C@@H](Cc1c[nH]c2ccccc12)C(=O)N[C@@H]1C(=O)N[C@@H]([C@@H](C)CC)C(=O)N[C@@H](CC(N)=O)C(=O)NCC(=O)NCC(=O)O[C@@H]1C (Decanoyl-[dS][dY][dW][dOrn][Orn]G[dOrn]WTINGG; ester 9-C) | 2 (≈ 1.24 µM) | 2 (≈ 1.24 µM) | 2 (≈ 1.24 µM) | > 32 | 2 (≈ 1.24 µM) | 2 (≈ 1.24 µM)
CC[C@H](C)[C@@H]1NC(=O)[C@@H](NC(=O)[C@H](Cc2c[nH]c3ccccc23)NC(=O)[C@@H](CCCN)NC(=O)CNC(=O)[C@H](CCCN)NC(=O)[C@@H](CCCN)NC(=O)[C@@H](Cc2c[nH]c3ccccc23)NC(=O)[C@@H](Cc2ccc(O)cc2)NC(=O)[C@H](N)CO)[C@@H](C)OC(=O)CNC(=O)CNC(=O)[C@H](CC(N)=O)NC1=O (H-[dS][dY][dW][dOrn][Orn]G[dOrn]WTINGG; ester 9-C) | > 32 | > 32 | > 32 | > 32 | > 32 | 
CCCCCC(=O)N[C@H](CC(N)=O)C(=O)N[C@H](Cc1ccc(O)cc1)C(=O)N[C@H](Cc1c[nH]c2ccccc12)C(=O)N[C@H](CCCN)C(=O)N[C@@H](CCCN)C(=O)NCC(=O)N[C@H](CCCN)C(=O)N[C@@H](Cc1c[nH]c2ccccc12)C(=O)N[C@@H]1C(=O)N[C@@H]([C@@H](C)CC)C(=O)NCC(=O)N[C@@H](CO)C(=O)O[C@@H]1C (Hexanoyl-[dN][dY][dW][dOrn][Orn]G[dOrn]WTIGS; ester 9-C) | 4 (≈ 2.66 µM) | > 32 | 8 (≈ 5.31 µM) | > 32 | 16 (≈ 10.6 µM) | 8 (≈ 5.31 µM)
CCCCCC(=O)N[C@H](CO)C(=O)N[C@H](Cc1ccc(O)cc1)C(=O)N[C@H](Cc1c[nH]c2ccccc12)C(=O)N[C@H](CCCN)C(=O)N[C@@H](CCCN)C(=O)NCC(=O)N[C@H](CCCN)C(=O)N[C@@H](Cc1c[nH]c2ccccc12)C(=O)N[C@@H]1C(=O)N[C@@H]([C@@H](C)CC)C(=O)N[C@@H](CC(N)=O)C(=O)NCC(=O)NCC(=O)O[C@@H]1C (Hexanoyl-[dS][dY][dW][dOrn][Orn]G[dOrn]WTINGG; ester 9-C) | 8 (≈ 5.12 µM) | 4 (≈ 2.56 µM) | 4 (≈ 2.56 µM) | > 32 | 16 (≈ 10.2 µM) | 8 (≈ 5.12 µM)
CCCCCCCCCCCC(=O)N[C@H](CC(N)=O)C(=O)N[C@H](Cc1ccc(O)cc1)C(=O)N[C@H](Cc1c[nH]c2ccccc12)C(=O)N[C@H](CCCN)C(=O)N[C@@H](CCCN)C(=O)NCC(=O)N[C@H](CCCN)C(=O)N[C@@H](Cc1c[nH]c2ccccc12)C(=O)N[C@@H]1C(=O)N[C@@H]([C@@H](C)CC)C(=O)NCC(=O)N[C@@H](CO)C(=O)O[C@@H]1C (Lauroyl-[dN][dY][dW][dOrn][Orn]G[dOrn]WTIGS; ester 9-C) | 8 (≈ 5.03 µM) | 16 (≈ 10.1 µM) | 8 (≈ 5.03 µM) | 32 (≈ 20.1 µM) | 4 (≈ 2.52 µM) | 8 (≈ 5.03 µM)
CCCCCCCCCCCC(=O)N[C@H](CO)C(=O)N[C@H](Cc1ccc(O)cc1)C(=O)N[C@H](Cc1c[nH]c2ccccc12)C(=O)N[C@H](CCCN)C(=O)N[C@@H](CCCN)C(=O)NCC(=O)N[C@H](CCCN)C(=O)N[C@@H](Cc1c[nH]c2ccccc12)C(=O)N[C@@H]1C(=O)N[C@@H]([C@@H](C)CC)C(=O)N[C@@H](CC(N)=O)C(=O)NCC(=O)NCC(=O)O[C@@H]1C (Lauroyl-[dS][dY][dW][dOrn][Orn]G[dOrn]WTINGG; ester 9-C) | 8 (≈ 4.86 µM) | 8 (≈ 4.86 µM) | 4 (≈ 2.43 µM) | 32 (≈ 19.4 µM) | 2 (≈ 1.21 µM) | 4 (≈ 2.43 µM)
CCCCCCCCCCCCCCCC(=O)N[C@H](CC(N)=O)C(=O)N[C@H](Cc1ccc(O)cc1)C(=O)N[C@H](Cc1c[nH]c2ccccc12)C(=O)N[C@H](CCCN)C(=O)N[C@@H](CCCN)C(=O)NCC(=O)N[C@H](CCCN)C(=O)N[C@@H](Cc1c[nH]c2ccccc12)C(=O)N[C@@H]1C(=O)N[C@@H]([C@@H](C)CC)C(=O)NCC(=O)N[C@@H](CO)C(=O)O[C@@H]1C (Palmitoyl-[dN][dY][dW][dOrn][Orn]G[dOrn]WTIGS; ester 9-C) | > 32 | > 32 | > 32 | > 32 | 32 (≈ 19.4 µM) | 
